Bioassay records (PubChem BioAssay)
Most compounds without a hit are left out; they make up all but 2.4% or so of the library.
MIN6 prolif-1: inducers of beta-cell replication in MIN6 cells; MIN6 cells proliferation, ATPlite luminescence, 48 h; cells starved in 0.2% serum; 100% = growth in 10% serum; proliferation, % at 10 µM; 330,000 compounds, 0.29% hits; AID 2380;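 active = compounds whose signal lies at least 3.5 SD above the mean of all wells on their plate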
Myeloid diff MLP: myeloid differentiation induction; ER-HoxA9 myeloid progenitors, lysozyme-GFP differentiation, flow cytometry; calls only at 10 µM; 360,000 compounds, 1% hits;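 active = normalized GFP-positive differentiation at or above the plate's own cutoff, the solvent-only control mean plus 3 SD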;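 note: cells exposed to compound for four days before flow analysis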
SENP1 inh: inhibitors of human SENP1 SUMO protease catalytic domain. recombinant SENP1 catalytic domain, CyPet-SUMO1-YPet FRET cleavage. inhibition, % at 10 µM. 360,000 compounds, 0.21% hits;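 active = inhibition at least 30% at 10 µM, raw YFP signal under a set limit, fluorescence ratio 0.5 to 1.5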
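Assay system: hSENP1 catalytic domain, recombinant. Amount: SENP1 enzyme, 20 pM final. Schedule: 50 min reaction, RT, dark. Technique: FRET, CFP and YFP emission. Control set: no-enzyme wells low, DMSO-plus-enzyme wells high control.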
NRP1-CendR mod: alters CendR peptide binding to human NRP-1; O14786; FAM-RPARPAR peptide binding to NRP-1, fluorescence polarization; inhibition, % at 25 µM; 360,000 compounds, 0.85% hits; AID 602438;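 active = inhibition or corrected inhibition above about 18%, plus a signal ratio from 0.5 to 1.5, limit read from the data, passing the limit was not always enough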
Target sequence (O14786 whole entry, looked up): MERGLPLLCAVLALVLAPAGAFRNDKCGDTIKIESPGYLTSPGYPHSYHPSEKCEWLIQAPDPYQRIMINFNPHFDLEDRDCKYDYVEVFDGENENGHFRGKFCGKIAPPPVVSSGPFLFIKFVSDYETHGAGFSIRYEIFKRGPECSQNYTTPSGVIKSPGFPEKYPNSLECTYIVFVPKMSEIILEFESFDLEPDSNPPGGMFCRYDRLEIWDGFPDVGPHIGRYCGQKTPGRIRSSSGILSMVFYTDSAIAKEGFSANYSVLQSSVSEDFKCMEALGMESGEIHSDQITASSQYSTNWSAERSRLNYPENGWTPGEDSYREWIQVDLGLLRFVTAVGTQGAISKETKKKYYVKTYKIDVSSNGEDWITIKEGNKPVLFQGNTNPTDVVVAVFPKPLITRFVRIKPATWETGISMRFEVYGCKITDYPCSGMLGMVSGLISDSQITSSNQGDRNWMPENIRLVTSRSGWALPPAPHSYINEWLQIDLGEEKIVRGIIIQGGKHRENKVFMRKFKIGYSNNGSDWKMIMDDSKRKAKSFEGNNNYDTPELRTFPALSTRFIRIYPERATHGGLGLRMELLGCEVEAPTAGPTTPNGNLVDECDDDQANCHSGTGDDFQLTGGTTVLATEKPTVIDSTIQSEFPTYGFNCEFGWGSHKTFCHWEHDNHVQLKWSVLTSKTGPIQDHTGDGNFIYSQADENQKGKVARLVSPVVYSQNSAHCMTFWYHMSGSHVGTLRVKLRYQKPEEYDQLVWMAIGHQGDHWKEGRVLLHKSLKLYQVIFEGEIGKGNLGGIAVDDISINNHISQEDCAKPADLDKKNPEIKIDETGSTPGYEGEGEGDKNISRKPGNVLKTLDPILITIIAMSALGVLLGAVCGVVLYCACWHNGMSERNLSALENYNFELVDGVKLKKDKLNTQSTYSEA
MT1-MMP act inh: inhibitors of human MT1-MMP activation. P50281. HT1080 RFP-PRO-GFP cells, GFP/RFP ratio fluorescence, overnight; percent of plate control window, DMSO zero. GFP/RFP ratio change, % at 20 µM. 360,000 compounds, 0.061% hits. AID 651647;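 active = GFP/RFP ratio change of at least 30% with cell ATP level not reduced by more than half and red fluorescence within 50% of control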
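Assay system: HT1080 RFP-PRO-GFP cells. Benchmarks: DMSO vehicle wells and RFP-L50D-GFP reporter cell wells. Times: overnight cell settling, then overnight compound exposure, 37 °C, 5% CO2. Compound: 20 µM single dose, 1% DMSO. Read-out basis: GFP/RFP fluorescence ratio.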
DAGLB inhibitor: blocks human DAGLB lipase activity; Q8NCG7; HEK293T DAGLB membrane lysate, EnzChek fluorogenic substrate; inhibition, % at 5.17 µM; 340,000 compounds, 0.059% hits; in the data active = inhibition above about 34%
MIN6 prolif-2: confirmation of inducers of beta-cell replication in MIN6 cells. shares compounds with MIN6 prolif-1. MIN6 beta-cell proliferation, ATPlite luminescence, 48 h; cells kept in 0.2% serum; scaled between 0.2% and 10% serum. proliferation increase, % at 50 µM. 920 tested, under 10 active;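 active = proliferation increase above 40% at any of the four tested concentrations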
Each line names hits and unclear results; the compound was inactive in the other large screens (follow-up assays come after a bar, where shown).

C=CCNC(=O)c1ccccc1NC(=O)COc1ccccc1	MIN6 prolif-1 8.4 | MIN6 prolif-2 inactive
CC(NC(=O)c1ccc2nc[nH]c2c1)c1ccccc1 (stereo unspecified)	none
O=C(Nc1ccc(-c2ccco2)cc1)C1CCCN(Cc2ccc(CO)o2)C1 (stereo unspecified)	MIN6 prolif-1 10.9 | MIN6 prolif-2 inactive
COc1cccc(C(C(=O)NC2CCCCC2)N(C(=O)c2ccco2)c2ccc(-n3cnnn3)c(C)c2)c1 (stereo unspecified)	MIN6 prolif-1 7.7 | MIN6 prolif-2 inactive
O=C(NCc1ccccc1)c1cccc(S(=O)(=O)N2CCOCC2)c1	none
N#Cc1nc(-c2cccs2)oc1NCc1ccccc1	none
COC(=O)c1ccc(Cn2nnc3c(=O)[nH]c(C4CCCN(S(=O)(=O)c5ccc(C)cc5)C4)nc32)cc1 (stereo unspecified)	MIN6 prolif-1 11 | MIN6 prolif-2 inactive
COc1ccc(-c2nnc(SCC(=O)N3CCOCC3)o2)cc1OC	MIN6 prolif-1 8.5 | MIN6 prolif-2 inactive
CCOC(=O)c1[nH]c2ccc(OC)cc2c1NS(=O)(=O)c1ccc(Cl)s1	MIN6 prolif-1 5.3 | MIN6 prolif-2 inactive
COc1cc(NCc2ccccc2)c2ncn(C(C)C)c2c1	none
COc1ccc(OC)c(C(=O)CSc2nccc(-c3ccc(Br)cc3)n2)c1	MIN6 prolif-1 5.6 | MIN6 prolif-2 inactive
CC(C)(C)c1ccc(C(=O)NCC(=O)OCc2ccc([N+](=O)[O-])cc2)cc1	none
CCC(=O)N1CCc2cc(OC)c(OC)cc2C1COc1ccc(F)cc1 (stereo unspecified)	MIN6 prolif-1 9.3 | MIN6 prolif-2 inactive
Cc1cc(C)n(CC(=O)NCc2ccccc2)c(=O)c1C#N	MIN6 prolif-1 6.0 | MIN6 prolif-2 inactive
CC(C)[C@H](NS(=O)(=O)c1ccccc1)C(=O)OCC(=O)Nc1ccc2c(c1)OCO2	MIN6 prolif-1 4.6 | MIN6 prolif-2 inactive
COc1ccc(CCN(C)C(=O)c2cc(-c3ccccc3)nc3ccc(C)cc23)cc1OC	MIN6 prolif-1 11.0 | MIN6 prolif-2 inactive
N#CC(c1ccccn1)c1ncc(C(F)(F)F)cc1Cl (stereo unspecified)	MIN6 prolif-1 8.3 | MIN6 prolif-2 inactive
CCN(C[C@H]1N[C@@](Cc2ccccc2)(C(=O)OC)[C@H]2C(=O)N(Cc3ccccc3)C(=O)[C@@H]12)S(=O)(=O)c1ccc(F)cc1	none
CCOC(=O)c1c(CC(C)C)csc1NC(C)=O	none
CCN1CCN(c2nc(Nc3ccc(C)c(C)c3)nc(N)c2[N+](=O)[O-])CC1	MIN6 prolif-1 0.0 | MIN6 prolif-2 inactive
C[C@H](CO)N1C[C@H](C)[C@@H](CN(C)Cc2ccncc2)Oc2c(NC(=O)C3CC3)cccc2C1=O	none
CN1c2cccc3cccc(c23)N(C)C1c1cccs1	none
COc1ccc(/C=N/NC(=O)CN(Cc2ccccc2)S(=O)(=O)c2ccc3c(c2)OCCO3)cc1	none
CC(C)CCNC(=O)COC(=O)/C=C/c1ccc2ccccc2n1	MIN6 prolif-1 7.2 | MIN6 prolif-2 inactive
Cc1c([N+](=O)[O-])c2ccc(O)cc2n1-c1ccccc1	MIN6 prolif-1 15.0 | MIN6 prolif-2 inactive
CCC(C)NC(=O)CCSc1ccc(C)cc1 (stereo unspecified)	MIN6 prolif-1 0.0 | MIN6 prolif-2 inactive
Cc1cc(NC(=O)CCC(=O)N(CC(C)C)C(C(=O)NC(C)(C)C)c2ccccc2Cl)no1 (stereo unspecified)	MIN6 prolif-1 6.7 | MIN6 prolif-2 inactive
O=C(CCc1ccccc1)N/N=C/c1cccc(O)c1	none
Cc1cc(NC(=O)C(C)SCC(=O)OCC(=O)Nc2c(C)cccc2C(C)C)no1 (stereo unspecified)	none
CN1CCN(P(=O)(c2ccccc2)c2nc3ccccc3s2)CC1 (stereo unspecified)	MIN6 prolif-1 5.9 | MIN6 prolif-2 inactive
O=C(NCCCN1CCc2ccccc2C1)C1CCN(S(=O)(=O)N2CCC3(CC2)OCCO3)CC1	none
CC(C)Cn1c(N)c(/C=N/NC(=O)c2ccc(Cl)cc2)c(=O)n(C)c1=O	MIN6 prolif-1 6.5 | MIN6 prolif-2 inactive
C#CCOCCOCCOCCNc1nc(N2CCN(C(=O)[C@H]([C@@H](C)O)n3cc(CCCCN)nn3)CC2)nc(N2CCN(C(=O)[C@H](CCCCN)n3cc(CC(C)O)nn3)CC2)n1 (stereo partly specified)	none
COc1ccc(Cn2c(C3CC3)nc3ccc(NC(=O)c4ccco4)cc3c2=O)cc1	MIN6 prolif-1 5.5 | MIN6 prolif-2 inactive
Cc1ccc2oc(C(=O)N3CCN(Cc4nccn4C)CC3)c(C)c2c1	none
O=C(CNC(=O)c1ccc(Cl)cc1Cl)OCCOc1ccccc1F	none
COc1cccc(NC(=O)c2cncs2)c1	none
CN1CCN(C(=O)C[C@@H]2C=C[C@H](NS(=O)(=O)c3cccc(F)c3)[C@@H](CO)O2)CC1	none (no result: MIN6 prolif-1, DAGLB inhibitor)
Cc1ccc(Nc2nc3c(c(=O)[nH]2)CCCC3)cc1	MIN6 prolif-1 5.8 | MIN6 prolif-2 inactive
CCCc1ccc2oc(C(=O)NCc3nnc(C)o3)c(C)c2c1	none
COc1cccc(NC(=O)C2CCC(CNS(=O)(=O)c3ccc4c(c3)CC(C)N4C(C)=O)CC2)c1 (stereo unspecified)	none
CCC(c1nnc(SCC(=O)Nc2c(F)cccc2F)n1Cc1ccccc1)N(C)C (stereo unspecified)	none
CCCN(CC(=O)Nc1ccccc1C)C(=O)c1ccc(N2CCCC2)c([N+](=O)[O-])c1	none
COc1ccc(Nc2nc(C)nc3c2oc2ccccc23)c(OC)c1	none
Cn1c(O)c(N=NC(=O)CNC(=O)c2ccccc2)c2ccccc21	MIN6 prolif-1 0.0 | MIN6 prolif-2 inactive
CCOc1cc(C(=O)Nc2ccc3c(c2)OCO3)ccc1OCCOc1ccccc1Cl	none
O=C(CN(Cc1ccccc1)C(=O)CNS(=O)(=O)c1ccc(Cl)cc1)NCC1CCCO1 (stereo unspecified)	MIN6 prolif-1 0.0 | MIN6 prolif-2 inactive
COC(=O)c1c(NC(=O)c2ccccc2)sc2c1CC(C)(C)NC2(C)C	none
Cc1cc(=O)n2[nH]c(SCc3ccccc3)nc2n1	MIN6 prolif-1 8.3 | MIN6 prolif-2 inactive
Cc1ccccc1NC(=O)CSc1nnc(C)c2ccccc12	MIN6 prolif-1 5.8 | MIN6 prolif-2 inactive
CN(C)C(/C=C/Nc1cccc([N+](=O)[O-])c1)=C(C#N)C#N	MIN6 prolif-1 8.1 | MIN6 prolif-2 inactive
O=C(/C=C/c1cccc(Cl)c1Cl)OCC(=O)N1CCOCC1	none
Cn1[nH]cc(C=NC(N)=O)c1=O	none (no result: MIN6 prolif-1)
COc1ccc2c(Cl)c(C(=O)N/N=C/c3cccnc3)sc2c1	MIN6 prolif-1 15.2 | MIN6 prolif-2 inactive
CCCCC(=O)N(C)c1c(C)nc2ccc(C(=O)Nc3cccc(OC)c3)cn12	none (no result: MIN6 prolif-1, DAGLB inhibitor)
CC(C)c1nc2sc3c(SCC(N)=O)ncnc3c2c2c1CCC2	MIN6 prolif-1 5.1 | MIN6 prolif-2 inactive
